Results gathered from unrelated publications.
Each line is one published result; the experiments were not run side by side.
ERBB2: Receptor tyrosine-protein kinase erbB-2 (ERBB2, Homo sapiens, UniProt P04626)

Compound	target	effect on	mode	technique	concentration	endpoint	result
CNc1ncc2c(/C=C/C(=O)N3CCC(OC)CC3)nn(Cc3cccc(C(F)(F)F)c3)c2n1	Tyrosine-protein kinase ABL1 (ABL1, Homo sapiens, UniProt P00519)	enzyme activity	inhibitor	radiometric	1 µM	remaining activity	92%
CC(C)OC(=O)CNc1cccc(CN(Cc2ccc(-n3cccn3)cc2)S(=O)(=O)c2cccnc2)n1	Carbonic anhydrase 1 (CA1, Homo sapiens, UniProt P00915)	enzyme activity	inhibitor		10 µM	inhibition	5%
CN(C)C/C=C/C(=O)Nc1cc2c(Nc3ccc(F)c(Cl)c3)ncnc2cc1O[C@H]1CCOC1	ERBB2	cell-free assay		competition with immobilised ligand	10 µM	inhibition	~100%
C=CC(=O)N1CCC(COCC(=O)N2CCN(c3nc(-c4cnc(N)nc4C(F)F)nc(N4CCOC[C@@H]4C)n3)CC2)CC1	Insulin-like growth factor 1 receptor (IGF1R, Homo sapiens, UniProt P08069)	binding		competition with immobilised ligand	1 µM	remaining binding	92%
Cc1cc([C@@H](C)Nc2ccccc2C(=O)O)c2nc(N3CCC(F)(F)CC3)c(C#N)c(=O)n2c1	Tyrosine-protein kinase ABL1, phosphorylated (ABL1, Homo sapiens, UniProt P00519)	binding		competition with immobilised ligand	1 µM	remaining binding	100%
O=C(O)CNc1cccc(CN(Cc2ccc(-n3cccn3)cc2)S(=O)(=O)c2cccnc2)n1	Carbonic anhydrase 2 (CA2, Homo sapiens, UniProt P00918)	enzyme activity	inhibitor		10 µM	inhibition	0%
COc1cc(-c2cncc3c2CN(C)Cc2cc(N4CCNCC4)ccc2-3)cc(OC)c1OC	ERBB2	enzyme activity	inhibitor		1 µM	remaining activity	106%
C=CC(=O)N1CCCN(C(=O)c2cc(Sc3cnc(NC(=O)C4CC4)s3)c(C)cc2OC)C[C@H]1C	Tyrosine-protein kinase ITK/TSK (ITK, Homo sapiens, UniProt Q08881)	enzyme activity	inhibitor		1 µM	inhibition	> 95%
